NF-kB neuron act – NF-kB expression increase, human neuronal cells; NF-kB reporter expression; stronger effect = higher value; fold change at 12.5 µM; actives 1.6% (n = 190,000); in the data active means fold change above about 3.3
STAT3 act – increases IL-6 driven STAT3 reporter signal; U3A cells, IL-6 STAT3-luciferase reporter, luminescence; 100% = signal with IL-6 EC80 alone; activation (% of control), % at 5.6 µM; actives 0.91% (n = 190,000); AID 871;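 active means activation above the screen-wide mean of compound activation plus 3 SD, cut at about 130% in these data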;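 further: 0% = background luminescence of wells with medium and substrate only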
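Material: STAT3-luciferase reporter U3A cells; Probe or stimulus: IL-6 (33 ng/mL); Incubation: compound pre-incubation 1 h before IL-6, then 6 h stimulation at 37 °C; Technique: luminescence from STAT3-driven luciferase reporter; Evaluation: % activation versus median of IL-6-stimulated wells; Controls: IL-6-only high control.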
STAT1 blocker – inhibitors of IFN-gamma induced STAT1 signaling | NIH 3T3 STAT1-luciferase reporter, luminescence | inhibition, % at 5.5 µM | actives 0.35% (n = 200,000) | AID 920;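 active means inhibition above a set limit, the mean inhibition across all tested compounds plus 3 SD, cut at about 34% in these data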;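 further: 0% = IFN-gamma with DMSO and 100% = IFN-gamma with 300 µM nifuroxazide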
STAT3 inh-1 – inhibitors of IL-6 induced STAT3 signaling; U3A cells, IL-6 STAT3-luciferase reporter, luminescence; host cell line lacks STAT1; inhibition, % at 5.5 µM; actives 0.89% (n = 190,000);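 active means inhibition above the mean inhibition across all screened compounds plus 3 SD, cut at about 44% in these data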;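 further: 0% = DMSO only wells and 100% = 100 µM nifuroxazide control wells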
APP 5'UTR act – APP 5'UTR luciferase reporter activation; AID 1276; actives 1% (n = 190,000); SH-SY5Y APP 5'UTR luciferase reporter, luminescence; zero percent = DMSO vehicle wells; activation, % at 2 µM;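 active means activation above a set limit, based on mean plus 3 SD of controls, cut at about 140% in these data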
STAT1 activator – STAT1 signaling activation; actives 2.6% (n = 200,000); AID 932; activation (% of control), % at 5.5 µM; NIH 3T3 STAT1-luciferase reporter, IFN-gamma, luminescence; 100% = IFN-gamma alone, no compound;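 active means activation above the screen-wide mean activation plus 3 SD, cut at about 130% in these data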;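 further: raw ratio to IFN-gamma control signal so 100% means no change and 0% no light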
STAT3 inh-2 – STAT3 inhibition, confirmation assay; shares compounds with STAT3 inh-1; U3A cells, IL-6 STAT3 luciferase reporter, luminescence; cell line lacks STAT1; inhibition, % at 5.7 µM; actives 45% (n = 1,200);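 active means inhibition above the hit cutoff computed for the primary STAT3 screen, cut at about 44% in these data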;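 further: 0% = IL-6 plus DMSO and 100% = IL-6 plus nifuroxazide control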
NFkB inh STAT3ct – NF-kappaB inhibition in STAT3 inhibitor counter-screen. HEK293T NF-kB luciferase reporter, TNF-alpha induced. shares compounds with STAT3 inh-1. inhibition, % at 5.7 µM. actives 36% (n = 1,200);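 active means inhibition above the mean of solvent-only control wells plus 3 SD, cutoff set per campaign, cut at about 13% in these data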;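 further: 0% = TNF-alpha with DMSO and 100% = TNF-alpha with MG high control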
STAT1 inh 2 – counter-screen for STAT3 inhibitors: STAT1 inhibition; NIH 3T3 STAT1-luciferase reporter, IFN-gamma induced, luminescence; actives 27% (n = 1,200); shares compounds with STAT3 inh-1; inhibition, % at 5.7 µM;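 active means inhibition above the mean plus 3 SD of solvent-only control wells, limit set per screening run, cut at about 16% in these data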;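 further: 0% = DMSO with IFN-gamma and 100% = nifuroxazide control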
Numbers without * were called inactive. Shown are actives, neighbours in structure and some others; about 4.9% of the full set was active somewhere.

What do the screens show for `CC1CCC2C(=O)N(c3ccc(Cc4ccncc4)cc3)C(=O)C2C1` (stereo not drawn)?
NF-kB neuron act: 0.97; STAT3 act: 38; STAT1 blocker: 32; STAT3 inh-1: 74*; APP 5'UTR act: 0; STAT1 activator: 70; STAT3 inh-2: 70*; NFkB inh STAT3ct: 23*; STAT1 inh 2: 21*

Results for CCc1ccc(OCc2nc(-c3ccccn3)no2)c(Br)c1 ?
NF-kB neuron act: 3.2; STAT3 act: 57; STAT1 blocker: 0; STAT3 inh-1: 56*; APP 5'UTR act: 181*; STAT1 activator: 100; STAT3 inh-2: 19; NFkB inh STAT3ct: -8; STAT1 inh 2: -108

How did O=NN(CCc1ccncc1)c1ccc(OCc2ccccc2)cc1 do in these assays?
NF-kB neuron act: 1; STAT3 act: 51; STAT1 blocker: 24; STAT3 inh-1: 63*; APP 5'UTR act: 2; STAT1 activator: 77; STAT3 inh-2: 57*; NFkB inh STAT3ct: 19*; STAT1 inh 2: 11

How did Cc1ccc(-n2c(C)nc3c(cnn3-c3ccc(F)cc3)c2=O)cc1 do in these assays?
NF-kB neuron act: 1.1; STAT3 act: 61; STAT1 blocker: 3; STAT3 inh-1: 53*; APP 5'UTR act: -10; STAT1 activator: 97; STAT3 inh-2: 38; NFkB inh STAT3ct: 4; STAT1 inh 2: 7

Results for COc1cccc(NC(=O)Nc2nccc(C)n2)c1 ?
NF-kB neuron act: 4.1*; STAT3 act: 42; STAT1 blocker: 33; STAT3 inh-1: 71*; APP 5'UTR act: 109; STAT1 activator: 69; STAT3 inh-2: 37; NFkB inh STAT3ct: 3; STAT1 inh 2: -58

What do the screens show for `CCOC(=O)C1CCN(C(=O)C(C)N(c2ccc(Oc3ccccc3)cc2)S(C)(=O)=O)CC1` (stereo not drawn)?
NF-kB neuron act: 0.79; STAT3 act: 61; STAT1 blocker: 24; STAT3 inh-1: 49*; APP 5'UTR act: 16; STAT1 activator: 78; STAT3 inh-2: 41; NFkB inh STAT3ct: 4; STAT1 inh 2: 10

How did COc1cccc(NC(=O)Nc2ccc3c(c2)nc(C)n3C)c1 do in these assays?
NF-kB neuron act: 5.7*; STAT3 act: 57; STAT1 blocker: 7; STAT3 inh-1: 54*; APP 5'UTR act: 112; STAT1 activator: 92; STAT3 inh-2: 12; NFkB inh STAT3ct: -15; STAT1 inh 2: -39

How did COc1ccc(C)cc1-n1nnnc1SCn1nnc2ccccc2c1=O do in these assays?
NF-kB neuron act: 0.43; STAT3 act: 59; STAT1 blocker: 25; STAT3 inh-1: 54*; APP 5'UTR act: -2; STAT1 activator: 77; STAT3 inh-2: 44*; NFkB inh STAT3ct: 7; STAT1 inh 2: 16

Results for C/C(=N\NC(=O)c1ccccc1O)c1cccs1 ?
NF-kB neuron act: 3.6*; STAT3 act: 51; STAT1 blocker: -14; STAT3 inh-1: 61*; APP 5'UTR act: 107; STAT1 activator: 114; STAT3 inh-2: 29; NFkB inh STAT3ct: -2; STAT1 inh 2: -8

Results for COCCN(C(=S)Nc1ccc(C(C)C)cc1)C(C)c1cccs1 (stereo not drawn) ?
NF-kB neuron act: 1.2; STAT3 act: 99; STAT1 blocker: -2; STAT3 inh-1: 9; APP 5'UTR act: -13; STAT1 activator: 102

How did Cc1cc(C(=O)CSc2nnc(-c3ccccc3F)o2)c(C)n1Cc1cccs1 do in these assays?
NF-kB neuron act: 0.83; STAT3 act: 97; STAT1 blocker: 11; STAT3 inh-1: 6; APP 5'UTR act: 14; STAT1 activator: 90

How did O=C(CSc1nnc(-c2ccc(F)cc2)c2ccccc12)NCC1CCCO1 (stereo not drawn) do in these assays?
NF-kB neuron act: 1.1; STAT3 act: 102; STAT1 blocker: 8; STAT3 inh-1: 0; APP 5'UTR act: 8; STAT1 activator: 92

What do the screens show for `Nc1cc(-c2ccccc2)nn1Cc1ccc(Cl)cc1`?
NF-kB neuron act: 1.3; STAT3 act: 64; STAT1 blocker: -3; STAT3 inh-1: 49*; APP 5'UTR act: 1; STAT1 activator: 103; STAT3 inh-2: 45*; NFkB inh STAT3ct: 0; STAT1 inh 2: -15

How did COc1ccccc1Nc1nnc(SCC2CCCCO2)s1 (stereo not drawn) do in these assays?
NF-kB neuron act: 5.2*; STAT3 act: 49; STAT1 blocker: 15; STAT3 inh-1: 64*; APP 5'UTR act: 176*; STAT1 activator: 87; STAT3 inh-2: 12; NFkB inh STAT3ct: -17; STAT1 inh 2: -73

What do the screens show for `Cn1c(SCC(=O)Nc2cccc(S(=O)(=O)NC3=NCCCCC3)c2)nnc1-c1ccccc1`?
NF-kB neuron act: 1.2; STAT3 act: 99; STAT1 blocker: -9; STAT3 inh-1: 3; APP 5'UTR act: 12; STAT1 activator: 108

How did O=C(Nc1ccc(Nc2ccccc2)cc1)N1CCOCC1 do in these assays?
NF-kB neuron act: 1.5; STAT3 act: 99; STAT1 blocker: 0; STAT3 inh-1: 3; APP 5'UTR act: -11; STAT1 activator: 100

What do the screens show for `Cc1cccc(C)c1Nc1c(-c2ccccn2)nc2ccccn12`?
NF-kB neuron act: 1.1; STAT3 act: 96; STAT1 blocker: 8; STAT3 inh-1: 12; APP 5'UTR act: -44; STAT1 activator: 93

Results for O=C(OCCN1C(=O)c2cccc3c(N4CCOCC4)ccc(c23)C1=O)c1ccccc1Cl ?
NF-kB neuron act: 0.34; STAT3 act: 63; STAT1 blocker: 10; STAT3 inh-1: 44*; APP 5'UTR act: -15; STAT1 activator: 91; STAT3 inh-2: 47*; NFkB inh STAT3ct: 16*; STAT1 inh 2: 12

How did COc1ccc(-c2nc(CN3CCCCC3c3nccn3C)c(C)o2)c(C)c1C (stereo not drawn) do in these assays?
NF-kB neuron act: 0.96; STAT3 act: 98; STAT1 blocker: 5; STAT3 inh-1: 8; APP 5'UTR act: 18; STAT1 activator: 95

How did COC(=O)c1[nH]c2cc(C)ccc2c1NC(=O)CN1CCN(c2ccccc2OC)CC1 do in these assays?
NF-kB neuron act: 0.6; STAT3 act: 121; STAT1 blocker: 13; STAT3 inh-1: -22; APP 5'UTR act: 25; STAT1 activator: 88

Results for COc1ccc(NS(=O)(=O)c2cccc(-c3nnc4n3CCCCC4)c2)cc1 ?
NF-kB neuron act: 1; STAT3 act: 106; STAT1 blocker: -2; STAT3 inh-1: -5; APP 5'UTR act: -6; STAT1 activator: 102

Results for COc1ccc(N(C(C)C(=O)N2CCC(Cc3ccccc3)CC2)S(C)(=O)=O)cc1 (stereo not drawn) ?
NF-kB neuron act: 1; STAT3 act: 58; STAT1 blocker: 26; STAT3 inh-1: 50*; APP 5'UTR act: -12; STAT1 activator: 76; STAT3 inh-2: 46*; NFkB inh STAT3ct: 9; STAT1 inh 2: 21*

Source: PubChem BioAssay
